Source: ChEMBL document CHEMBL3992532, “Structure-Based Design of Macrocyclic Factor XIa Inhibitors: Discovery of the Macrocyclic Amide Linker” (J Med Chem, 2017)

Key:
Coagulation factor XI [1] = biological target: T1, Coagulation factor XI (Homo sapiens, UniProt P03951); assay: Inhibition of human coagulation factor 11a using pyroGlu-Pro-Arg-pNA as substrate after 10 to 120 mins at 37 degC by spectrophotometric method
Summary of the method: (§1)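 Purified human proteases, 37 °C; reaction started by adding enzyme to substrate (up to 4× Km) ± inhibitor; compound from DMSO, 1% DMSO final except where noted. […] Buffers: FXIa, chymotrypsin, tPA, plasmin, urokinase in 50 mM HEPES pH 7.4, 145 mM NaCl, 5 mM KCl, 0.1% PEG 8000; FXa, thrombin, trypsin, plasma kallikrein, aPC in 100 mM Na phosphate pH 7.4, 200 mM NaCl, 0.5% PEG 8000; FIXa in 50 mM Tris pH 7.4, 100 mM NaCl, 5 mM CaCl2, 0.5% PEG 8000, 2% DMSO.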

Plasma = assay: Anticoagulant activity in human plasma assessed as concentration required to produce 50% increase in activated partial thromboplastin time; assay type: functional
Summary of the method: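 Citrated (one-tenth volume 0.11 M) plasma from healthy volunteers, spun 2,000 g 10 min, kept on ice; 10 mM DMSO stock diluted in plasma, up to 7 concentrations; aPTT on automated coagulometer, duplicates as mean ratio to baseline; EC1.5x (50% prolongation) by linear interpolation, as total plasma concentration.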

[2] = Half life in human liver microsomes; assay type: ADME, microsome
Coagulation factor XI [3] = biological target: T1, Coagulation factor XI; assay: Inhibition of human coagulation factor 11a using pyroGlu-Pro-Arg-pNA as substrate after 10 to 120 mins at 25 degC by spectrophotometric method
[4] = Half life in Beagle dog at 0.21 mg/kg, iv administered as 10 mins infusion or 0.42 mg/kg, po via gavage administered as cassette dose by LC-MS/MS method; assay type: ADME, organism-based, Canis lupus familiaris; conditions: in vivo
Summary of the method: (§2)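 Dog PK vehicles as footnoted: iv in 70% PEG 400/20% water/10% ethanol; po either 70% PEG 400/20% TPGS/10% ethanol or the same PEG 400/water/ethanol vehicle used for iv.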

Canis familiaris [5] = assay: AUC in Beagle dog at 0.42 mg/kg, po administered via gavage as cassette dose by LC-MS/MS method; assay type: ADME, organism-based, Canis lupus familiaris; conditions: in vivo; summary of the method: as §2
[6] = Volume of distribution at steady state in Beagle dog at 0.21 mg/kg, iv administered as 10 mins infusion or 0.42 mg/kg, po via gavage administered as cassette dose by LC-MS/MS method; assay type: ADME, organism-based, Canis lupus familiaris; conditions: in vivo, read-out: Vdss; summary of the method: as §2
Canis familiaris [7] = assay: Oral bioavailability in Beagle dog at 0.42 mg/kg administered via gavage as cassette dose by LC-MS/MS method; assay type: ADME, organism-based, Canis lupus familiaris; conditions: in vivo; summary of the method: as §2
[8] = Half life in dog liver microsomes; assay type: ADME, Canis lupus familiaris, microsome
[9] = biological target: Urokinase-type plasminogen activator (Homo sapiens, UniProt P00749); assay: Inhibition of human urokinase using pyro-Glu-Gly-Arg-pNA as substrate after 10 to 120 mins at 37 degC by spectrophotometric method; summary of the method: as §1
[10] = Inhibition of human chymotrypsin using MeO-SucArg-Pro-Tyr-pNA as substrate after 10 to 120 mins at 37 degC by spectrophotometric method; summary of the method: as §1
Plasminogen = Plasminogen (Homo sapiens, UniProt P00747); assay: Inhibition of human plasmin using H-(D)-Val-Leu-LyspNA as substrate after 10 to 120 mins at 37 degC by spectrophotometric method; summary of the method: as §1
Coagulation factor X = Coagulation factor X (Homo sapiens, UniProt P00742); assay: Inhibition of human coagulation factor 10a using N-benzoyl-Ile-Glu-(OH,OMe)-Gly-Arg-pNA as substrate after 10 to 120 mins at 37 degC by spectrophotometric method; summary of the method: as §1
Prothrombin = Prothrombin (Homo sapiens, UniProt P00734); assay: Inhibition of human thrombin using pyroGlu-Pro-Arg-pNA as substrate after 10 to 120 mins at 37 degC by spectrophotometric method; summary of the method: as §1
[11] = Inhibition of human trypsin using N-benzoyl-Ile-Glu-(OH,OMe)-Gly-Arg-pNA as substrate after 10 to 120 mins at 37 degC by spectrophotometric method; summary of the method: as §1
[12] = biological target: Vitamin K-dependent protein C (Homo sapiens, UniProt P04070); assay: Inhibition of human activated protein C using pyroGlu-Pro-Arg-pNA as substrate after 10 to 120 mins at 37 degC by spectrophotometric method; summary of the method: as §1
[13] = biological target: Tissue-type plasminogen activator (Homo sapiens, UniProt P00750); assay: Inhibition of human tissue plasminogen activator using methylsulfonyl-D-cyclohexylalanyl-GlyArg-pNA as substrate after 10 to 120 mins at 37 degC by spectrophotometric method; summary of the method: as §1
Coagulation factor XII = biological target: T2, Coagulation factor XII (Homo sapiens, UniProt P00748); assay: Inhibition of human coagulation factor 12a using H-(D)-CHT-Gly-Arg-pNA as substrate after 10 to 120 mins at 25 degC by spectrophotometric method
T2 sequence (P00748 whole entry): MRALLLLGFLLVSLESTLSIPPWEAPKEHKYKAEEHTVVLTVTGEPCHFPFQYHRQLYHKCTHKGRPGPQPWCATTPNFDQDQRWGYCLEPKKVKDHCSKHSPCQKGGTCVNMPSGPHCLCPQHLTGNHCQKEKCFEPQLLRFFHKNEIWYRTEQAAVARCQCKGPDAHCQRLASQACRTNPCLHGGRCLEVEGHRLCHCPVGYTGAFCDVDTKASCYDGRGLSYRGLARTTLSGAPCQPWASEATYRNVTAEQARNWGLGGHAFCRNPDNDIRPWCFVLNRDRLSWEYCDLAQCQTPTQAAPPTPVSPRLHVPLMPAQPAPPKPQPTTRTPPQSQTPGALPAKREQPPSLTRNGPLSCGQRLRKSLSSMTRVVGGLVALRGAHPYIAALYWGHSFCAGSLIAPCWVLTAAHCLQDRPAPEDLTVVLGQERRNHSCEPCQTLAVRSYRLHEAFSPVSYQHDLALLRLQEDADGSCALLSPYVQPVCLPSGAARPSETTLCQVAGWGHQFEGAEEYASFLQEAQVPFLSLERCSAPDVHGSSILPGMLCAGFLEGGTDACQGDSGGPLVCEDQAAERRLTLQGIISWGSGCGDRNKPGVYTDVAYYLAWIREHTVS

Coagulation factor IX = Coagulation factor IX (Homo sapiens, UniProt P00740); assay: Inhibition of human coagulation factor 9a using methylsulfonyl-D-cyclohexylglycyl-Gly-Arg-AMC as substrate after 10 to 120 mins at 37 degC by spectrophotometric method; summary of the method: as §1
Plasma kallikrein = Plasma kallikrein (Homo sapiens, UniProt P03952); assay: Inhibition of human plasma kallikrein using H-(D)-Pro-Phe-Arg-pNA as substrate after 10 to 120 mins at 37 degC by spectrophotometric method; summary of the method: as §1
Coagulation factor VII = biological target: T3, Coagulation factor VII (Homo sapiens, UniProt P08709); assay: Inhibition of human coagulation factor 7a using H-(D)-Ile-Pro-Arg-pNA as substrate after 10 to 120 mins at 25 degC by spectrophotometric method
T3 sequence (P08709 whole entry): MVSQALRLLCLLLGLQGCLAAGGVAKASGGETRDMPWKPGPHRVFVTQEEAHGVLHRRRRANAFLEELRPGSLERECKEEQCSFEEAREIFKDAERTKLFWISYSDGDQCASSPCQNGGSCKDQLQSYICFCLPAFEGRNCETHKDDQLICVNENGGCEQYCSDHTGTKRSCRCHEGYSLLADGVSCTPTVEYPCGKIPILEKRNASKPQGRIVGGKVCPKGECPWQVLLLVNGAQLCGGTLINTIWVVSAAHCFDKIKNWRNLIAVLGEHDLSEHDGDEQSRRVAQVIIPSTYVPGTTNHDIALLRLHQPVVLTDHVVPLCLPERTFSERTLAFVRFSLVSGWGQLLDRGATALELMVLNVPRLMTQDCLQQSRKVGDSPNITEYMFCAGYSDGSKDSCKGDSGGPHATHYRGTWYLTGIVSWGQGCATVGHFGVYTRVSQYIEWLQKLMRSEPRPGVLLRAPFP

T1 sequence (P03951 19-387 limits assumed): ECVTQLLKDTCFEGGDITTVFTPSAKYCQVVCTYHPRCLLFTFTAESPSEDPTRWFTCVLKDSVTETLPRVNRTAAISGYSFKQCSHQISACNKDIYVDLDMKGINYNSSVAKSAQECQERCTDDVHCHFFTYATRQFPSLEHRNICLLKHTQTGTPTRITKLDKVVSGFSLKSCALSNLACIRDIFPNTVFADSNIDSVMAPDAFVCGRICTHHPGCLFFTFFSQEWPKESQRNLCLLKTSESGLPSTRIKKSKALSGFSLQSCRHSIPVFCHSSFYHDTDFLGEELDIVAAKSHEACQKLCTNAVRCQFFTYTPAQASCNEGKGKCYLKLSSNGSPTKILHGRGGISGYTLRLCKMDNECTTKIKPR
T1 sequence (P03951 388-625 limits assumed): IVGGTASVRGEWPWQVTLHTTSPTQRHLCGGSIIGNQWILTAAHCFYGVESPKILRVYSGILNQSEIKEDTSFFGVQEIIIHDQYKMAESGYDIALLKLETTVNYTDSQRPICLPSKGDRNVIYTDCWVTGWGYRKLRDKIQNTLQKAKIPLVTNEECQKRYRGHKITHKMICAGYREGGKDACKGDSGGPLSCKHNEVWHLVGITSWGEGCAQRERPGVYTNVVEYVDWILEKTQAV
Sequence of Vitamin K-dependent protein C (P04070 43-197 limits assumed): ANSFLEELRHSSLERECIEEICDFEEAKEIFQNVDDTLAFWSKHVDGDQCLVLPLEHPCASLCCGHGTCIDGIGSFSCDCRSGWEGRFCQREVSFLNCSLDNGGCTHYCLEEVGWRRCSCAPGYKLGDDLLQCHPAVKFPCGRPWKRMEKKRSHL
Sequence of Vitamin K-dependent protein C (P04070 212-461 limits assumed): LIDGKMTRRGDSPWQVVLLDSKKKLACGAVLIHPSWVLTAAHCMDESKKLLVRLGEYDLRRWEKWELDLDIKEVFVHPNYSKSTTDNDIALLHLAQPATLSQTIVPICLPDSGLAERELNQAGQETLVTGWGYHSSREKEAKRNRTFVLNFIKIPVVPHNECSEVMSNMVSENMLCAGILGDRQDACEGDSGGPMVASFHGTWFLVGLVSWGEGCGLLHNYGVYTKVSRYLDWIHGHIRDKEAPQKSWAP
Sequence of Tissue-type plasminogen activator (P00750 whole entry): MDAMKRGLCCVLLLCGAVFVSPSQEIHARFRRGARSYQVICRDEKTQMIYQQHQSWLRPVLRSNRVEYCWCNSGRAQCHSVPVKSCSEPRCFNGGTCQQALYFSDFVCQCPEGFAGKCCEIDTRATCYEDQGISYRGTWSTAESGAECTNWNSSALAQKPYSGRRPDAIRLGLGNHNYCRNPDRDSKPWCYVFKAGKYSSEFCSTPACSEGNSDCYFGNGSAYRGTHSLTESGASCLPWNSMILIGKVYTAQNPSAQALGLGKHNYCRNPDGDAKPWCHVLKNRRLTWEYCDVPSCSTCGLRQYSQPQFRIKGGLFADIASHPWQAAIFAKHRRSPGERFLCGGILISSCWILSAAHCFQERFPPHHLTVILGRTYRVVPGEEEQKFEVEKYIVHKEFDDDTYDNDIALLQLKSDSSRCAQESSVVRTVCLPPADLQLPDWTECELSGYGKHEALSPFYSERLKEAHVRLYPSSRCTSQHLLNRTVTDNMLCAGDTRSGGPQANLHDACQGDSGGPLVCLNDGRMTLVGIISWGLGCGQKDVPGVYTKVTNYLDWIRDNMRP
Sequence of Coagulation factor X (P00742 41-179 limits assumed): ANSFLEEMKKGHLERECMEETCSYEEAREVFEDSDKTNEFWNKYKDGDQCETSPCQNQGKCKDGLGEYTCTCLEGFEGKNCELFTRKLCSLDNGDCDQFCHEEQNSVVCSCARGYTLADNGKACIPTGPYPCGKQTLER
Sequence of Coagulation factor X (P00742 235-488 limits assumed): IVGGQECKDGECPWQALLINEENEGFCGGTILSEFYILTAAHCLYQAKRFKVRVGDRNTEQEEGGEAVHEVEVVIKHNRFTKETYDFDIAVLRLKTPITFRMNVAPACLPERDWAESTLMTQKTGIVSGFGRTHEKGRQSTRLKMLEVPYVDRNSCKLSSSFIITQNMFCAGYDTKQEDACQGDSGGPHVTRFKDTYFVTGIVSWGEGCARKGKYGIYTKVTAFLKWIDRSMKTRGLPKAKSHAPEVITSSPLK
Sequence of Plasma kallikrein (P03952 20-390 limits assumed): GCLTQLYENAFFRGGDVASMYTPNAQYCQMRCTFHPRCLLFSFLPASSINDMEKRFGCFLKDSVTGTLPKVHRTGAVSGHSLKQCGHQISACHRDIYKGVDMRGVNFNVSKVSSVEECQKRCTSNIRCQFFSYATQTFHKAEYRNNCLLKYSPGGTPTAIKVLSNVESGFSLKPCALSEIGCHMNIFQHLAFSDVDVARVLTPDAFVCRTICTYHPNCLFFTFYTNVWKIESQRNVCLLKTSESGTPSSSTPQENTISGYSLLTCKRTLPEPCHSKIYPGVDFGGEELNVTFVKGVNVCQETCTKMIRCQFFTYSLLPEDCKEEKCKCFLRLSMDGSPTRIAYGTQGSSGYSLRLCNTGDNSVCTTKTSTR
Sequence of Plasma kallikrein (P03952 391-638 limits assumed): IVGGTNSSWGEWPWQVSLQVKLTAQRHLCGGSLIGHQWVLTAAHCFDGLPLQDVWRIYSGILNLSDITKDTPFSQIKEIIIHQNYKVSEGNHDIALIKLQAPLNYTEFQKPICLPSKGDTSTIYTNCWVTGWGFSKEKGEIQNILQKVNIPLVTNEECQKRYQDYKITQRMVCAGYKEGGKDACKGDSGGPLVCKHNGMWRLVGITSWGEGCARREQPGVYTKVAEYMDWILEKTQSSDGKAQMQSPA
Sequence of Plasminogen (P00747 97-580 limits assumed): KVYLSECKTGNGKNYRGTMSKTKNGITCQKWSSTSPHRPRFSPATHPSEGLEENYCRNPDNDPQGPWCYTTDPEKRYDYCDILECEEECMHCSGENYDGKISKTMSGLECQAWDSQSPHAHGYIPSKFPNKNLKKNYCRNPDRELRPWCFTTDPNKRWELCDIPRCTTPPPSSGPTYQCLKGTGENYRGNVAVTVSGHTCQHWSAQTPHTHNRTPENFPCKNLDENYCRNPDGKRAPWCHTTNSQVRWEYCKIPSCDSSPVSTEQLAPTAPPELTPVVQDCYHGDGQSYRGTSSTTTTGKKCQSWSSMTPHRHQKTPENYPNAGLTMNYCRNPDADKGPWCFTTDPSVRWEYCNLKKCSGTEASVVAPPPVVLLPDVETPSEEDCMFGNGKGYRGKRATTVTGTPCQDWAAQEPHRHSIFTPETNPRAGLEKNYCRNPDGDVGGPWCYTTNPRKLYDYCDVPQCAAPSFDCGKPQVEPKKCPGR
Sequence of Plasminogen (P00747 581-810 limits assumed): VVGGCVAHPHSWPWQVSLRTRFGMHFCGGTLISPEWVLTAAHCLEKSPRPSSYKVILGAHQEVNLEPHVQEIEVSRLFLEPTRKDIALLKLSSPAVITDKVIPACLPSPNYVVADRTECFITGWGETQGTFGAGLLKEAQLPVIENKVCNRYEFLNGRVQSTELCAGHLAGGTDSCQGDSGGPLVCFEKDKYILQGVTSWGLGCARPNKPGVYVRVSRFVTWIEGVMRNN
Sequence of Coagulation factor IX (P00740 47-191 limits assumed): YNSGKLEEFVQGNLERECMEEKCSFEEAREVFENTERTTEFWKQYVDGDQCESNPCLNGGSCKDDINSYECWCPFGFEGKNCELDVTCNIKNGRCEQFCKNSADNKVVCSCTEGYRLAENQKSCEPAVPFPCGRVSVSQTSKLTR
Sequence of Coagulation factor IX (P00740 227-461 limits assumed): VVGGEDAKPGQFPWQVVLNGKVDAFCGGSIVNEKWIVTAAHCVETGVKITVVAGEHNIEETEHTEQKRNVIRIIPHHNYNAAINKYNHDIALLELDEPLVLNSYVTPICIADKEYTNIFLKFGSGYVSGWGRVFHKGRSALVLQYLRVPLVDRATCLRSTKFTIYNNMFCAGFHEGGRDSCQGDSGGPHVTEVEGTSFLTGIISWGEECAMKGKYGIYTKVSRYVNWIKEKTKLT

Row | SMILES | Ki (Coagulation factor XI [1]) | EC1.5 (Plasma) | half-life [2] | further results
1 | COC(=O)Nc1ccc2c(c1)CCCCCCC[C@H](NC(=O)/C=C/c1cc(Cl)ccc1-n1cnnn1)c1nc-2c(Cl)[nH]1 | 68 nM | 34 µM |  | 
2 | COC(=O)Nc1ccc2c(c1)NC(=O)OCCCC[C@H](NC(=O)/C=C/c1cc(Cl)ccc1-n1cnnn1)c1nc-2c[nH]1 | 3.8 nM | 0.86 µM | 1.03 h | 
3 | COC(=O)Nc1ccc2c(c1)NC(=O)CC/C=C\C[C@H](NC(=O)/C=C/c1cc(Cl)ccc1-n1cnnn1)c1nc-2c[nH]1 |  | 12 µM |  | 
4 | COC(=O)Nc1ccc2c(c1)OCCC/C=C/C[C@H](NC(=O)/C=C/c1cc(Cl)ccc1-n1cnnn1)c1nc-2c[nH]1 | 3920 nM |  |  | 
5 | COC(=O)Nc1ccc2c(c1)OCCCCC[C@H](NC(=O)/C=C/c1cc(Cl)ccc1-n1cnnn1)c1nc-2c[nH]1 |  |  |  | Ki (Coagulation factor XI [3]): 420 nM
6 | COC(=O)Nc1ccc2c(c1)NCCC/C=C/C[C@H](NC(=O)/C=C/c1cc(Cl)ccc1-n1cnnn1)c1nc-2c[nH]1 | 514 nM |  | 0.283 h | 
7 | COC(=O)Nc1ccc2c(c1)CCCCCC[C@H](NC(=O)/C=C/c1cc(Cl)ccc1-n1cnnn1)c1nc-2c[nH]1 | 87 nM | >40 µM |  | half-life [4]: 3.2 h; AUC (Canis familiaris [5]): 0.458 µM·h; Vd [6]: 0.7 L/kg; F (Canis familiaris [7]): 12%; half-life [8]: > 2 h
8 | COC(=O)Nc1ccc2c(c1)OCCCCCC[C@H](NC(=O)/C=C/c1cc(Cl)ccc1-n1cnnn1)c1nc-2c(Cl)[nH]1 | 76 nM | >40 µM |  | 
9 | COC(=O)Nc1ccc2c(c1)CCCC/C=C/C[C@H](NC(=O)/C=C/c1cc(Cl)ccc1-n1cnnn1)c1nc-2c[nH]1 | 184 nM | >40 µM |  | 
10 | COC(=O)Nc1ccc2c(c1)NC(=O)C/C=C/C[C@H](NC(=O)/C=C/c1cc(Cl)ccc1-n1cnnn1)c1nc-2c[nH]1 | 264 nM | >40 µM |  | 
11 | COC(=O)Nc1ccc2c(c1)CCCCCC[C@H](NC(=O)/C=C/c1cc(Cl)ccc1-n1cnnn1)c1nc-2c(Cl)[nH]1 | 42 nM | 27 µM |  | 
12 | COC(=O)Nc1ccc2c(c1)NC(=O)OC/C=C/C[C@H](NC(=O)/C=C/c1cc(Cl)ccc1-n1cnnn1)c1nc-2c[nH]1 | 0.88 nM | 0.45 µM | 1.15 h | 
13 | COC(=O)Nc1ccc2c(c1)NC(=O)CCCCC[C@H](NC(=O)/C=C/c1cc(Cl)ccc1-n1cnnn1)c1nc-2c(Cl)[nH]1 | 0.47 nM | 0.92 µM | 1.43 h | 
14 | COC(=O)Nc1ccc2c(c1)CCCCCCC[C@H](NC(=O)/C=C/c1cc(Cl)ccc1-n1cnnn1)c1nc-2c[nH]1 | 600 nM |  |  | 
15 | C=CC[C@H](NC(=O)/C=C/c1cc(Cl)ccc1-n1cnnn1)c1nc(-c2ccc(NC(=O)OC)cc2NC(=O)CC)c[nH]1 | 27 nM | 21 µM | 0.2 h | 
16 | COC(=O)Nc1ccc(-c2nc([C@H](Cc3ccccc3)NC(=O)/C=C/c3cc(Cl)ccc3-n3cnnn3)[nH]c2Cl)cc1 | 5.8 nM | 5.3 µM |  | Ki [9]: > 15100 nM; Ki [10]: > 4530 nM; Ki (Plasminogen): > 15200 nM; Ki (Coagulation factor X): > 13300 nM; Ki (Prothrombin): > 11500 nM; Ki [11]: > 10000 nM; Ki [12]: > 21500 nM; Ki [13]: > 6150 nM; Ki (Coagulation factor XII): > 3050 nM; Ki (Coagulation factor IX): > 27100 nM; Ki (Plasma kallikrein): 519 nM; Ki (Coagulation factor VII): > 13400 nM
17 | COC(=O)Nc1ccc2c(c1)NC(=O)CC/C=C/C[C@H](NC(=O)/C=C/c1cc(Cl)ccc1-n1cnnn1)c1nc-2c(Cl)[nH]1 | 0.03 nM | 0.28 µM | 0.967 h | 
